Measured values gathered from unrelated publications.
Protocols differ between the studies behind these lines.
Cell line: T47D
Read-out: cell growth or viability

With Cc1nc(NC(=O)N2CCC[C@H]2C(N)=O)sc1-c1ccnc(C(C)(C)C(F)(F)F)c1 the EC50 was 0.444 µM (ATP luminescence; 5 days).
The IC50 of COC(=O)c1cc(C(C)=NNc2nc(-c3ccc4c(c3)OCCCO4)cs2)ccc1O is reported as 21.2 µM (MTT; 96 h).
C[C@H](Nc1ccc2c(c1)OCCn1cc(N3C(=O)OC[C@H]3C(F)F)nc1-2)C(N)=O has an EC50 of 0.0312 µM (ATP luminescence; 5 days).
With Cc1c(Cl)c(=O)oc2cc(OCCCCSC#N)ccc12 the GI50 was 24 µM (SRB).
The IC50 of CS(=O)(=O)NCCCCN=C=S is reported as 26.9 µM (MTT; 24 h).
With COc1cccc2c1C(=O)c1c(O)c3c(c(O)c1C2=O)C[C@@](O)(C(=O)CO)C[C@@H]3O[C@H]1C[C@H](N)[C@H](O)[C@H](C)O1 the IC50 was 0.27 µM (MTT; 75 h).
N#CSCCCCOc1ccc2c(-c3ccccc3)cc(=O)oc2c1 has a GI50 of 34 µM (SRB).
C=C[C@]1(C)C=C2CC[C@H]3C(C)(C)CCC[C@]3(C)[C@H]2CC1 has an IC50 of 159 µM (MTT; 75 h).
CN(C)c1cccc2c(S(=O)(=O)NCCCCN=C=S)cccc12 has an IC50 of 21.1 µM (MTT; 24 h).
The IC50 of COC(=O)c1cc(C(C)=NNc2nc(-c3ccc(C)cc3)cs2)ccc1O is reported as 24.1 µM (MTT; 96 h).
COc1cccc2c1C(=O)c1c(O)c3c(c(O)c1C2=O)C[C@@](O)(C(=O)CO)C[C@@H]3O[C@H]1C[C@H](N)[C@H](O)[C@H](C)O1 has an IC50 of 75.9 µM (MTT; 24 h).
